In ChEMBL document CHEMBL1145212, “Fluorinated diaryl sulfides as serotonin transporter ligands: synthesis, structure-activity relationship study, and in vivo evaluation of fluorine-18-labeled compounds as PET imaging agents” (J Med Chem, 2005):

What was measured:
Rattus norvegicus [1] = experiment: Biodistribution of [18F]AFM in rat hypothalamus at 120 min postinjection in vivo; format: ADME, organism-based; settings: 2 h
Outline: (§1)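 Male Sprague-Dawley rats, three per group, given about 20 µCi of F-18 radioligand in saline by tail vein. Sacrificed by decapitation after CO₂ anaesthesia at 10, 30, 60, 90 or 120 min. Brain regions and blood removed, weighed and gamma-counted. %ID was decay-corrected and corrected for residual tail activity against F-18 standards, then converted to %ID/g; mean ± SD.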

Rattus norvegicus [2] = experiment: Biodistribution of [18F]AFM in rat frontal cortex at 10 min postinjection in vivo; format: ADME, organism-based
Outline: (§2)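 Male Sprague-Dawley rats, three per group, received ~20 µCi of the F-18 radioligand in saline by tail-vein injection. Rats were anesthetized with CO2 and decapitated at 10, 30, 60, 90 or 120 min. Blood and brain regions were weighed and gamma-counted. %ID/g was decay- and tail-residual-corrected against F-18 standards made from the injectate and reported as mean ± SD.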

Rattus norvegicus [3] = experiment: Biodistribution of [18F]AFM in rat frontal cortex at 60 min postinjection in vivo; format: ADME, organism-based; settings: 1 h; outline: as §2
Rattus norvegicus [4] = experiment: Biodistribution of [18F]AFM in rat frontal cortex at 90 min postinjection in vivo; format: ADME, organism-based; settings: 1.5 h; outline: as §2
Rattus norvegicus [5] = experiment: Biodistribution of [18F]AFM in rat frontal cortex at 120 min postinjection in vivo; format: ADME, organism-based; settings: 2 h; outline: as §2
Rattus norvegicus [6] = experiment: Biodistribution of [18F]AFM in rat blood at 120 min postinjection in vivo; format: ADME, organism-based; settings: 2 h; outline: as §2
Rattus norvegicus [7] = experiment: Biodistribution of [18F]AFM in rat striatum at 10 min postinjection in vivo; format: ADME, organism-based; outline: as §1
Rattus norvegicus [8] = experiment: Biodistribution of [18F]-AFM in rat striatum at 30 min postinjection in vivo; format: ADME, organism-based; settings: 0.5 h
Outline: (§3)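 Male Sprague-Dawley rats, three per time point, received the F-18 radioligand in saline (~20 µCi per rat at injection) by tail vein. Under CO2 anesthesia they were decapitated at 10, 30, 60, 90 or 120 min. Blood and dissected brain regions were weighed and gamma counted. Activity was decay-corrected, and injected dose was corrected for tail residual activity. Uptake was expressed as %ID/g versus injectate standards, mean ± SD.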

Rattus norvegicus [9] = experiment: Biodistribution of [18F]AFM in rat striatum at 90 min postinjection in vivo; format: ADME, organism-based; settings: 1.5 h
Outline: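 Male Sprague-Dawley rats (three per group) received ~20 µCi of the F-18-labeled ligand in saline by tail vein. They were anesthetized with CO₂ and decapitated at 10, 30, 60, 90 and 120 min. Striatum and other regions were weighed and gamma-counted. Values are decay- and tail-corrected %ID/g against standards made from the injection solution, reported as mean ± SD.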

Rattus norvegicus [10] = experiment: Biodistribution of [18F]AFM in rat thalamus at 10 min postinjection in vivo; format: ADME, organism-based
Rattus norvegicus [11] = experiment: Biodistribution of [18F]-AFM in rat thalamus at 30 min postinjection in vivo; format: ADME, organism-based; settings: 0.5 h; outline: as §3
Rattus norvegicus [12] = experiment: Biodistribution of [18F]AFM in rat thalamus at 60 min postinjection in vivo; format: ADME, organism-based; settings: 1 h
Rattus norvegicus [13] = experiment: Biodistribution of [18F]AFM in rat thalamus at 90 min postinjection in vivo; format: ADME, organism-based; settings: 1.5 h
Rattus norvegicus [14] = species on record: Rattus norvegicus; experiment: Specific binding of [18F]AFA in thalamus of rat pretreated with compound 7d; n=3; format: functional
Rattus norvegicus [15] = species on record: Rattus norvegicus; experiment: Specific binding of [18F]-AFA in hippocampus of rat pretreated with compound 7d; n=3; format: functional
Rattus norvegicus [16] = species on record: Rattus norvegicus; experiment: Specific binding of [18F]AFA in frontal cortex of rat pretreated with compound 7d; n=3; format: functional
Rattus norvegicus [17] = experiment: Biodistribution of [18F]AFM in rat blood at 10 min postinjection in vivo; format: ADME, organism-based; outline: as §2
Rattus norvegicus [18] = experiment: Biodistribution of [18F]AFM in rat blood at 30 min postinjection in vivo; format: ADME, organism-based; settings: 0.5 h; outline: as §2
Rattus norvegicus [19] = experiment: Biodistribution of [18F]AFM in rat blood at 90 min postinjection in vivo; format: ADME, organism-based; settings: 1.5 h; outline: as §2
Rattus norvegicus [20] = experiment: Biodistribution of [18F]-AFM in rat striatum 60 min postinjection in vivo; format: ADME, organism-based; settings: 1 h; outline: as §3
Rattus norvegicus [21] = experiment: Biodistribution of [18F]-AFM in rat cerebellum at 10 min postinjection in vivo; format: ADME, organism-based; outline: as §3
Rattus norvegicus [22] = experiment: Biodistribution of [18F]AFM in rat cerebellum at 30 min postinjection in vivo; format: ADME, organism-based; settings: 0.5 h; outline: as §2
Rattus norvegicus [23] = experiment: Biodistribution of [18F]AFM in rat cerebellum at 60 min postinjection in vivo; format: ADME, organism-based; settings: 1 h; outline: as §2
Rattus norvegicus [24] = experiment: Biodistribution of [18F]AFM in rat cerebellum at 90 min postinjection in vivo; format: ADME, organism-based; settings: 1.5 h; outline: as §2
Rattus norvegicus [25] = experiment: Biodistribution of [18F]AFM in rat cerebellum at 120 min postinjection in vivo; format: ADME, organism-based; settings: 2 h; outline: as §2
Rattus norvegicus [26] = experiment: Biodistribution of [18F]AFM in rat hippocampus at 10 min postinjection in vivo; format: ADME, organism-based; outline: as §2
Rattus norvegicus [27] = experiment: Biodistribution of [18F]AFM in rat hippocampus at 30 min postinjection in vivo; format: ADME, organism-based; settings: 0.5 h; outline: as §2
Rattus norvegicus [28] = experiment: Biodistribution of [18F]-AFM in rat hippocampus at 60 min postinjection in vivo; format: ADME, organism-based; settings: 1 h; outline: as §3
Rattus norvegicus [29] = experiment: Biodistribution of [18F]AFM in rat hippocampus at 90 min postinjection in vivo; format: ADME, organism-based; settings: 1.5 h; outline: as §1
Rattus norvegicus [30] = experiment: Biodistribution of [18F]AFM in rat hippocampus at 120 min postinjection in vivo; format: ADME, organism-based; settings: 2 h; outline: as §2
Rattus norvegicus [31] = experiment: Biodistribution of [18F]AFM in rat hypothalamus at 10 min postinjection in vivo; format: ADME, organism-based; outline: as §1
Rattus norvegicus [32] = experiment: Biodistribution of [18F]AFM in rat hypothalamus at 30 min postinjection in vivo; format: ADME, organism-based; settings: 0.5 h; outline: as §1
Rattus norvegicus [33] = experiment: Biodistribution of [18F]AFM in rat hypothalamus at 60 min postinjection in vivo; format: ADME, organism-based; settings: 1 h; outline: as §1
Rattus norvegicus [34] = experiment: Biodistribution of [18F]AFM in rat hypothalamus at 90 min postinjection in vivo; format: ADME, organism-based; settings: 1.5 h; outline: as §1
Rattus norvegicus [35] = experiment: Biodistribution of [18F]-AFM in rat striatum at 120 min postinjection in vivo; format: ADME, organism-based; settings: 2 h; outline: as §3
Rattus norvegicus [36] = experiment: Biodistribution of [18F]AFM in rat thalamus at 120 min postinjection in vivo; format: ADME, organism-based; settings: 2 h
Rattus norvegicus [37] = species on record: Rattus norvegicus; experiment: Specific binding of [18F]AFA in striatum of rat pretreated with compound 7d; n=3; format: functional
Rattus norvegicus [38] = species on record: Rattus norvegicus; experiment: Specific binding of [18F]AFA in hypothalamus of rat pretreated with compound 7d; n=3; format: functional
Rattus norvegicus [39] = experiment: Biodistribution of [18F]AFM in rat blood at 60 min postinjection in vivo; format: ADME, organism-based; settings: 1 h; outline: as §2
Rattus norvegicus [40] = experiment: Biodistribution of [18F]AFM in rat frontal cortex at 30 min postinjection in vivo; format: ADME, organism-based; settings: 0.5 h; outline: as §2

Structure (SMILES): CN(C)Cc1ccccc1Sc1ccc(C[18F])cc1N
- Biodistribution (Rattus norvegicus [1]): 0.55 %ID/g
- Biodistribution (Rattus norvegicus [2]): 0.82 %ID/g
- Biodistribution (Rattus norvegicus [3]): 0.71 %ID/g
- Biodistribution (Rattus norvegicus [4]): 0.52 %ID/g
- Biodistribution (Rattus norvegicus [5]): 0.38 %ID/g
- Biodistribution (Rattus norvegicus [6]): 0.04 %ID/g
- Biodistribution (Rattus norvegicus [7]): 0.69 %ID/g
- Biodistribution (Rattus norvegicus [8]): 0.83 %ID/g
- Biodistribution (Rattus norvegicus [9]): 0.45 %ID/g
- Biodistribution (Rattus norvegicus [10]): 0.72 %ID/g
- Biodistribution (Rattus norvegicus [11]): 0.88 %ID/g
- Biodistribution (Rattus norvegicus [12]): 0.67 %ID/g
- Biodistribution (Rattus norvegicus [13]): 0.5 %ID/g
- Specific binding (Rattus norvegicus [14]): 0.85 %ID/g
- Specific binding (Rattus norvegicus [15]): 0.45 %ID/g
- Specific binding (Rattus norvegicus [16]): 0.31 %ID/g
- Biodistribution (Rattus norvegicus [17]): 0.37 %ID/g
- Biodistribution (Rattus norvegicus [18]): 0.18 %ID/g
- Biodistribution (Rattus norvegicus [19]): 0.08 %ID/g
- Biodistribution (Rattus norvegicus [20]): 0.57 %ID/g
- Biodistribution (Rattus norvegicus [21]): 0.33 %ID/g
- Biodistribution (Rattus norvegicus [22]): 0.23 %ID/g
- Biodistribution (Rattus norvegicus [23]): 0.13 %ID/g
- Biodistribution (Rattus norvegicus [24]): 0.08 %ID/g
- Biodistribution (Rattus norvegicus [25]): 0.07 %ID/g
- Biodistribution (Rattus norvegicus [26]): 0.51 %ID/g
- Biodistribution (Rattus norvegicus [27]): 0.64 %ID/g
- Biodistribution (Rattus norvegicus [28]): 0.45 %ID/g
- Biodistribution (Rattus norvegicus [29]): 0.36 %ID/g
- Biodistribution (Rattus norvegicus [30]): 0.28 %ID/g
- Biodistribution (Rattus norvegicus [31]): 0.7 %ID/g
- Biodistribution (Rattus norvegicus [32]): 0.82 %ID/g
- Biodistribution (Rattus norvegicus [33]): 0.71 %ID/g
- Biodistribution (Rattus norvegicus [34]): 0.58 %ID/g
- Biodistribution (Rattus norvegicus [35]): 0.42 %ID/g
- Biodistribution (Rattus norvegicus [36]): 0.56 %ID/g
- Specific binding (Rattus norvegicus [37]): 0.53
- Specific binding (Rattus norvegicus [38]): 0.84
- Biodistribution (Rattus norvegicus [39]): 0.1 %ID/g
- Biodistribution (Rattus norvegicus [40]): 0.99 %ID/g
